Measured values reported in PMC5963734 (Neuron, 2018).

System: PSD-95 - α-actinin interaction
Experiment: Competition of co-IP of α-actinin with PSD-95 from brain lysates
Parameters: species or system rat
Conditions: added to Triton X-100 brain lysate during IP of PSD-95; Figure 3D
Outline: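 Adult rat brain (1 g) homogenised on ice in buffer A (150 mM NaCl, 10 mM HEPES, 10 mM EDTA, 10 mM EGTA, pH 7.4) with protease inhibitors and 1% Triton X-100, then cleared at 250,000 × g for 30 min. Competitors added: PSD-95 peptide 1-13, GST-PSD-95 1-64, peptide 15-36, or Ca2+ plus CaM. Per IP, 1 mg protein, 1 μg PSD-95 antibody and protein G-Sepharose, 4 h at 4 °C; three washes.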

B1: GST-PSD-95 1-64 (N-term): GST fusion protein of the N-terminal 64 residues of PSD-95 (protein)
chain: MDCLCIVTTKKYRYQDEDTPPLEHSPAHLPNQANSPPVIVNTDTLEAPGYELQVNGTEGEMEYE
modifications: left off: GST, N-terminal, kept
disruption of co-IP of α-actinin with PSD-95: disrupted
